ChEMBL document CHEMBL4251743, “Absolute Configuration and Pharmacology of the Poison Frog Alkaloid Phantasmidine” (J Nat Prod, 2018)
pEC50, pKi: −log10 of the molar value. The source made the active and inactive calls. The calls are words filed in the database; no cut-off is given here.

Key:
[1] = system: Mus musculus; experiment: Toxicity in iv dosed albino mouse measured after 1 hr; type: organism-based; conditions: in vivo
[2] = biological target: T1, Neuronal acetylcholine receptor; alpha4/beta2 (Homo sapiens, UniProt P17787+P43681); experiment: Agonist activity at human alpha4beta2 nAChR by cell-based rubidium flux assay
How it was run: (§1)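 Stably transfected cells expressing rat α3β4 or human α4β2 nAChR were used near confluence. They were preloaded with 86Rb+, washed, stimulated with test agonist, and the medium was separated before lysis. Efflux was taken as medium counts over total counts. Results are the mean ± SEM of 3–4 independent experiments.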

[3] = biological target: T1, Neuronal acetylcholine receptor; alpha4/beta2; experiment: Agonist activity at human alpha4beta2 nAChR by cell-based rubidium flux assay relative to 100 uM nicotine; how it was run: as §1
[4] = system: Mus musculus; experiment: Toxicity in Swiss-Webster mouse assessed as piloerection at 10 mg/kg, iv; type: organism-based; conditions: in vivo
How it was run: (§2)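 Weanling male White Swiss-Webster mice (15–20 g) were fasted for 12 h. Compound in physiological buffered saline was given intravenously via the tail vein. Mice were then returned to their pens for observation of signs.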

[5] = biological target: Neuronal acetylcholine receptor; experiment: Displacement of [3H]epibatidine from rat forebrain nAChR after 4 hrs by liquid scintillation counting method
How it was run: (§3)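 Incubation was 4 h at room temperature, followed by rapid filtration, washing and liquid scintillation counting. Nonspecific binding was defined with 300 μM nicotine. Values are the mean ± SEM of four measurements.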

[6] = biological target: T2, Neuronal acetylcholine receptor; alpha3/beta4 (Rattus norvegicus, UniProt P04757+P12392); experiment: Agonist activity at rat alpha3beta4 nAChR by cell-based rubidium flux assay; how it was run: as §1
[7] = system: Mus musculus; experiment: Toxicity in Swiss-Webster mouse assessed as elevated respiration at 10 mg/kg, iv; type: organism-based; conditions: in vivo; how it was run: as §2
[8] = system: Mus musculus; experiment: Toxicity in iv dosed Swiss-Webster mouse; type: organism-based; conditions: in vivo; how it was run: as §2
[9] = species on record: Homo sapiens; experiment: Selectivity ratio of Ki for displacement of [3H]epibatidine from alpha3beta4 nAChR (unknown origin) expressed in HEK cell membranes to Ki for displacement of [3H]epibatidine from alpha4beta2 nAChR (unknown origin) expressed in HEK cell membranes
[10] = biological target: T3, Neuronal acetylcholine receptor; alpha4/beta2 (Rattus norvegicus, UniProt P09483+P12390); experiment: Agonist activity at rat alpha4beta2 expressed in Xenopus oocytes at -60 mV holding potential by electrophysiology method; type: cell-based
How it was run: (§4)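 Defolliculated X. laevis oocytes were injected with about 50 nL of rat subunit mRNA at 1 μg/μL. For α3β2 and α4β2 the subunits were mixed 1:1. Recording was by two-electrode voltage clamp at −60 mV and about 24 °C, with perfusion in HEPES-buffered NaCl/KCl/CaCl2/MgCl2. Agonist was applied for 3–4 s every 4–5 min. Peak currents were normalised to 1 mM ACh (nAChR) or 10 μM mCPBG (5-HT3A) and fitted to the Hill equation.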

[11] = species on record: Homo sapiens; experiment: Selectivity ratio of EC50 for agonist activity at rat alpha3beta4 nAChR (unknown origin) to EC50 for agonist activity at alpha4beta2 nAChR (unknown origin)
[12] = biological target: T3, Neuronal acetylcholine receptor; alpha4/beta2; experiment: Displacement of [3H]epibatidine from alpha4beta2 nAChR (unknown origin) expressed in HEK cell membranes after 4 hrs by liquid scintillation counting method; how it was run: as §3
[13] = biological target: T4, Neuronal acetylcholine receptor subunit alpha-7 (Rattus norvegicus, UniProt Q05941); experiment: Agonist activity at rat alpha7 nAChR expressed in Xenopus oocytes at -60 mV holding potential by electrophysiology method; type: cell-based; how it was run: as §4
[14] = biological target: Neuronal acetylcholine receptor subunit alpha-7 (Rattus norvegicus) (UniProt Q05941); experiment: Agonist activity at rat alpha7 nAChR expressed in Xenopus oocytes at -60 mV holding potential by electrophysiology method relative to acetylcholine; type: cell-based; how it was run: as §4
[15] = biological target: Neuronal acetylcholine receptor; alpha3/beta4 (Rattus norvegicus) (UniProt P04757+P12392); experiment: Agonist activity at rat alpha3beta4 nAChR by cell-based rubidium flux assay relative to 100 uM nicotine
How it was run: as §1, with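 “counts. […]” for “counts.”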

[16] = biological target: T2, Neuronal acetylcholine receptor; alpha3/beta4; experiment: Displacement of [3H]epibatidine from alpha3beta4 nAChR (unknown origin) expressed in HEK cell membranes after 4 hrs by liquid scintillation counting method; how it was run: as §3
[17] = biological target: T5, Neuronal acetylcholine receptor; alpha4/beta2 (Rattus norvegicus) (UniProt P09483+P12390); experiment: Agonist activity at rat alpha4beta2 expressed in Xenopus oocytes at -60 mV holding potential by electrophysiology method relative to acetylcholine; type: cell-based; how it was run: as §4
[18] = biological target: T4, Neuronal acetylcholine receptor subunit alpha-7; experiment: Displacement of [3H]epibatidine from alpha7 nAChR (unknown origin) expressed in HEK cell membranes after 4 hrs by liquid scintillation counting method; how it was run: as §3
[19] = system: Mus musculus; experiment: Toxicity in Swiss-Webster mouse assessed as hyperactivity at 10 mg/kg, iv; type: organism-based; conditions: in vivo; how it was run: as §2
[20] = biological target: Neuronal acetylcholine receptor subunit alpha-7 (Rattus norvegicus) (UniProt Q05941); experiment: Agonist activity at rat alpha7 nAChR expressed in Xenopus oocytes at 10 uM at -60 mV holding potential by electrophysiology method in presence of methyllycaconitine; type: cell-based
[21] = biological target: T6, 5-hydroxytryptamine receptor 3A (Rattus norvegicus) (UniProt P35563); experiment: Agonist activity at rat 5HT3A expressed in Xenopus oocytes at -60 mV holding potential by electrophysiology method relative to metachlorophenylbiguanide; type: cell-based; how it was run: as §4
T6 sequence (whole entry): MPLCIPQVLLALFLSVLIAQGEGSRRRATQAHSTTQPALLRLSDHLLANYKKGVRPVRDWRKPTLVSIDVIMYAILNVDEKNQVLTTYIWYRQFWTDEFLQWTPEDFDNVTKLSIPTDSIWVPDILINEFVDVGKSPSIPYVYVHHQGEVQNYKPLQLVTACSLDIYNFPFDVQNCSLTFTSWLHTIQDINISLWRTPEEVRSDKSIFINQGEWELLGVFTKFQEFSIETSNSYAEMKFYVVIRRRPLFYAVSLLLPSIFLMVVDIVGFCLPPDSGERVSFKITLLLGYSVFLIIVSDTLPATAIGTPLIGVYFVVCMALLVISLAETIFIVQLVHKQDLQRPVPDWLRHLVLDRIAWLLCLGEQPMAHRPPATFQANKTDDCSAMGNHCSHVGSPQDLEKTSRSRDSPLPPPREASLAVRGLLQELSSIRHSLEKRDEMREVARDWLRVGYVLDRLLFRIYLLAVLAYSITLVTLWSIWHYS

[22] = biological target: T7, Neuronal acetylcholine receptor; alpha3/beta2 (Rattus norvegicus) (UniProt P04757+P12390); experiment: Agonist activity at rat alpha3beta2 expressed in Xenopus oocytes at -60 mV holding potential by electrophysiology method relative to acetylcholine; type: cell-based; how it was run: as §4
[23] = species on record: Rattus norvegicus; experiment: Selectivity ratio of EC50 for rat alpha7 nAChR expressed in Xenopus oocytes to EC50 rat alpha4beta2 expressed in Xenopus oocytes; type: cell-based
[24] = biological target: T5, Neuronal acetylcholine receptor; alpha4/beta2 (Rattus norvegicus); experiment: Agonist activity at rat alpha4beta2 expressed in Xenopus oocytes at 10 nM at -60 mV holding potential in presence of dihydro-beta-erythroidine by electrophysiology method; type: cell-based
[25] = biological target: T7, Neuronal acetylcholine receptor; alpha3/beta2 (Rattus norvegicus); experiment: Agonist activity at rat alpha3beta2 expressed in Xenopus oocytes at 10 nM at -60 mV holding potential in presence of dihydro-beta-erythroidine by electrophysiology method; type: cell-based
[26] = biological target: Neuronal acetylcholine receptor; alpha3/beta2 (Rattus norvegicus, UniProt P04757+P12390); experiment: Agonist activity at rat alpha3beta2 expressed in Xenopus oocytes at -60 mV holding potential by electrophysiology method; type: cell-based; how it was run: as §4
[27] = biological target: T8, 5-hydroxytryptamine receptor 3A (Rattus norvegicus, UniProt P35563); experiment: Agonist activity at rat 5HT3A expressed in Xenopus oocytes at -60 mV holding potential by electrophysiology method; type: cell-based; how it was run: as §4
T8 sequence (P35563 whole entry): T6 sequence (whole entry)

[28] = biological target: T6, 5-hydroxytryptamine receptor 3A (Rattus norvegicus); experiment: Agonist activity at rat 5HT3A expressed in Xenopus oocytes at 100 uM at -60 mV holding potential in presence of tropisetron by electrophysiology method; type: cell-based
How it was run: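 Oocytes expressing rat 5-HT3A were held at −60 mV under two-electrode voltage clamp. Tropisetron (30 nM) was pre-applied for 2 min before 100 μM agonist was applied, with n=4.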

[29] = system: Mus musculus; experiment: Toxicity in Swiss-Webster mouse assessed as elevated respiration at 40 ug/kg, iv measured within 1 min; type: organism-based; conditions: in vivo, 0.04 mg/kg; how it was run: as §2
[30] = system: Mus musculus; experiment: Toxicity in Swiss-Webster mouse assessed as tonic-clonic seizures at 50 ug/kg, iv measured within 30 secs; type: organism-based; conditions: in vivo, 0.05 mg/kg, 0.5 min; how it was run: as §2
[31] = system: Mus musculus; experiment: Toxicity in Swiss-Webster mouse assessed as piloerection at 50 ug/kg, iv; type: organism-based; conditions: in vivo, 0.05 mg/kg; how it was run: as §2
[32] = system: Mus musculus; experiment: Toxicity in Swiss-Webster mouse assessed as piloerection at 40 ug/kg, iv; type: organism-based; conditions: in vivo, 0.04 mg/kg; how it was run: as §2
[33] = system: Mus musculus; experiment: Toxicity in Swiss-Webster mouse assessed as piloerection at 40 ug/kg, iv measured within 1 min; type: organism-based; conditions: in vivo, 0.04 mg/kg; how it was run: as §2
[34] = system: Mus musculus; experiment: Toxicity in Swiss-Webster mouse assessed as hyperactivity at 50 ug/kg, iv; type: organism-based; conditions: in vivo, 0.05 mg/kg; how it was run: as §2
[35] = system: Mus musculus; experiment: Toxicity in Swiss-Webster mouse assessed as death at 50 ug/kg, iv measured within 30 secs; type: organism-based; conditions: in vivo, 0.05 mg/kg, 0.5 min; how it was run: as §2
[36] = system: Mus musculus; experiment: Toxicity in Swiss-Webster mouse assessed as elevated respiration at 40 ug/kg, iv; type: organism-based; conditions: in vivo, 0.04 mg/kg; how it was run: as §2
[37] = system: Mus musculus; experiment: Toxicity in Swiss-Webster mouse assessed as elevated respiration at 50 ug/kg, iv; type: organism-based; conditions: in vivo, 0.05 mg/kg; how it was run: as §2

Chain of Neuronal acetylcholine receptor subunit alpha-7 (Rattus norvegicus) (Q05941 whole entry): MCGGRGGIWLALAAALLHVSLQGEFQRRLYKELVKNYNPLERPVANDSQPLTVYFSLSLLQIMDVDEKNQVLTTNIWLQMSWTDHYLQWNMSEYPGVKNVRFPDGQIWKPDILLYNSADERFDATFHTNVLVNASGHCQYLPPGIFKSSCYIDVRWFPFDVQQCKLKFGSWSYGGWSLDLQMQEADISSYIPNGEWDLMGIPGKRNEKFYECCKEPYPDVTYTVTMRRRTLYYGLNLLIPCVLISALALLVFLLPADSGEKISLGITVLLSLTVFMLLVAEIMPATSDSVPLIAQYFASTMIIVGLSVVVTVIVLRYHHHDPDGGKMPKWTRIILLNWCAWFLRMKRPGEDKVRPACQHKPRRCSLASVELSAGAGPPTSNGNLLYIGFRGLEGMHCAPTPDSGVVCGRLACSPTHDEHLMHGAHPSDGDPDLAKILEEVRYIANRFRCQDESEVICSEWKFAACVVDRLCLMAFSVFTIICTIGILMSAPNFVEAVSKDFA
T4 sequence (Q05941 whole entry): as above
T3 sequence (P09483 whole entry, the tested form may be a part): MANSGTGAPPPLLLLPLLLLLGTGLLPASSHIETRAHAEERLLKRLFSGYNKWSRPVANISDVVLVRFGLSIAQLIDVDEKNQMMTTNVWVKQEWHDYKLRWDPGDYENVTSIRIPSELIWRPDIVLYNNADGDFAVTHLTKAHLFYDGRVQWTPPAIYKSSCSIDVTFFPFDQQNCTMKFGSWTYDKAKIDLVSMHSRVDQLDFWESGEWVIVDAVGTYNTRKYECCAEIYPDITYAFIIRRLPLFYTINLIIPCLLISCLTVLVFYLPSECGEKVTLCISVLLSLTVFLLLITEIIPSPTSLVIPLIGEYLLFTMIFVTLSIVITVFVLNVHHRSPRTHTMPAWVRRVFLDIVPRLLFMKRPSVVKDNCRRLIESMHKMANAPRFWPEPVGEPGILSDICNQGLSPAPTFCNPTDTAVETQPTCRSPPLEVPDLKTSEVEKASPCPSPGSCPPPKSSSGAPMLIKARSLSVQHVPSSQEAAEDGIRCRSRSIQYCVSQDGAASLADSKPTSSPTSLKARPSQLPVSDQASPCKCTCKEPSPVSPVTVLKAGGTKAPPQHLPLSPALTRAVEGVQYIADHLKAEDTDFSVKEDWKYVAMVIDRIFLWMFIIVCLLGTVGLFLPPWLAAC
T3 sequence (P12390 whole entry, the tested form may be a part): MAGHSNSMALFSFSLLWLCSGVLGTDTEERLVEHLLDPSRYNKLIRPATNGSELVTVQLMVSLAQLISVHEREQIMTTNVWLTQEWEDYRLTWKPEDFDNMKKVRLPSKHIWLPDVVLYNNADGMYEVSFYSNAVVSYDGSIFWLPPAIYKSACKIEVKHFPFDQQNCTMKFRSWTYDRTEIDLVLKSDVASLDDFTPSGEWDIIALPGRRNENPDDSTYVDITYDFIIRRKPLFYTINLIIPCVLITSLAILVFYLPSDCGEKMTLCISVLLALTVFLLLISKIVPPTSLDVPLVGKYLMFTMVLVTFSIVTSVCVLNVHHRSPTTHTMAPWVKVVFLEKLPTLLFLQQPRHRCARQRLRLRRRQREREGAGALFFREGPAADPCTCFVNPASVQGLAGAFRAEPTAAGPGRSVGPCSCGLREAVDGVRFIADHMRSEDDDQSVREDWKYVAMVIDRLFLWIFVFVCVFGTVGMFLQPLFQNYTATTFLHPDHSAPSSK
T1 sequence (P17787 whole entry): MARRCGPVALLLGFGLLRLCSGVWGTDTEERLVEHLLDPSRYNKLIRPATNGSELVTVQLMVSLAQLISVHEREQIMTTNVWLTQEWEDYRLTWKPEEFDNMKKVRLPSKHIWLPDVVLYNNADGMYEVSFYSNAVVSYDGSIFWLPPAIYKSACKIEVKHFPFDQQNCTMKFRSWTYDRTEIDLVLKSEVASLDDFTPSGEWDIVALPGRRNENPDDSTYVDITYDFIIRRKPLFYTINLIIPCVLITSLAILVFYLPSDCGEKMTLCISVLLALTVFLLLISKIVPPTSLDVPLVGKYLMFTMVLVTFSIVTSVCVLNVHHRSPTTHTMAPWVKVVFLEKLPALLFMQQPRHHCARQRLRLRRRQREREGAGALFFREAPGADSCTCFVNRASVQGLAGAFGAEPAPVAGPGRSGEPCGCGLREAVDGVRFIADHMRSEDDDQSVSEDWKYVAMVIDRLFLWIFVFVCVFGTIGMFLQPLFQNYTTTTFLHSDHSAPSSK
T1 sequence (P43681 whole entry): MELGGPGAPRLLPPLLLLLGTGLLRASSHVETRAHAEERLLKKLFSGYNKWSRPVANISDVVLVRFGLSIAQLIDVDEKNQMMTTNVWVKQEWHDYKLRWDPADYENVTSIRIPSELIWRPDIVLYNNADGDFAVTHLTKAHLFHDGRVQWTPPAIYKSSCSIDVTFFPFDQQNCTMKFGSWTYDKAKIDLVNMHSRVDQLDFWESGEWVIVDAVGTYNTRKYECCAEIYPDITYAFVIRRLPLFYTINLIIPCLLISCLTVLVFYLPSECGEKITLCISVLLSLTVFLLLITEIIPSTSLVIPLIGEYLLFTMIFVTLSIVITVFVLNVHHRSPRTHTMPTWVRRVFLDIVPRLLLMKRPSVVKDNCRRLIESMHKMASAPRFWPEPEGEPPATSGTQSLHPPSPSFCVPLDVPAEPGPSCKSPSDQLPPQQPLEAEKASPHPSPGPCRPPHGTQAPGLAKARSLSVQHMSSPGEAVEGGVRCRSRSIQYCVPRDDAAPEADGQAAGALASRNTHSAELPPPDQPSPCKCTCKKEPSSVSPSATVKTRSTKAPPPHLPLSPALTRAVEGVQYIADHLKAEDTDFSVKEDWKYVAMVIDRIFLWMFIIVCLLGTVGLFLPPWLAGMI
T2 sequence (P04757 whole entry): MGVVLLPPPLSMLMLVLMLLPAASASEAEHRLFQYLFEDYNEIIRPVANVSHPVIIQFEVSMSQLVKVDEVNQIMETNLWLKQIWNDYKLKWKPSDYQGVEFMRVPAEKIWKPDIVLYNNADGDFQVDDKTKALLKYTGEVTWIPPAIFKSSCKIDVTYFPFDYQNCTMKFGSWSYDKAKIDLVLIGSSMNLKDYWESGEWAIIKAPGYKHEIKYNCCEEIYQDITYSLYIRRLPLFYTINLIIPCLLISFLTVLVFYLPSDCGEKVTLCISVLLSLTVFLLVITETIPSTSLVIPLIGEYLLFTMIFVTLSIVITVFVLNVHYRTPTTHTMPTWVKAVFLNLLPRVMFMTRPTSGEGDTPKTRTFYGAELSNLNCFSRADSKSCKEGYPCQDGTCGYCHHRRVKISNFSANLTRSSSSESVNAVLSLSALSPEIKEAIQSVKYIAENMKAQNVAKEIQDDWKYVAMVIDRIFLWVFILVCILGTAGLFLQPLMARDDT
T2 sequence (P12392 whole entry): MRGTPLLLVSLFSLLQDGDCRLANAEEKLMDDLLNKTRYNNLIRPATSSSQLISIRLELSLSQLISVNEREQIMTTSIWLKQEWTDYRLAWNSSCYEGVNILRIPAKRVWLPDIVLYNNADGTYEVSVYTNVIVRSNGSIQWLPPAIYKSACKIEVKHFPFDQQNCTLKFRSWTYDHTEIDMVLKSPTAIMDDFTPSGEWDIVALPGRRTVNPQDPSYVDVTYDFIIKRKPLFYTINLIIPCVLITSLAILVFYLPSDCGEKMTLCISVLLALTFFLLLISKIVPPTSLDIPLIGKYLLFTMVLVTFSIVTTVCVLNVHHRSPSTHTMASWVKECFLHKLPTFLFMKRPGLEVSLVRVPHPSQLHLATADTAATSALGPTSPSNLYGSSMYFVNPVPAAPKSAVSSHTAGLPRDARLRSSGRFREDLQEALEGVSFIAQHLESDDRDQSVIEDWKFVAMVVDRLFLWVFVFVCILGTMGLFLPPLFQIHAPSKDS
Chain of Neuronal acetylcholine receptor; alpha3/beta2 (P04757 whole entry): as the sequence (P04757 whole entry) above
Chain of Neuronal acetylcholine receptor; alpha3/beta2 (P12390 whole entry): as the sequence (P12390 whole entry, the tested form may be a part) above

Row | SMILES | LD50 [1] [mg/kg] | pEC50 [2] | Emax [3] [%] | pKi [5] | pEC50 [6] | LD50 [8] [mg/kg] | Ratio Ki [9] | pEC50 [10] | Ratio EC50 [11] | pKi [12] | pEC50 [13] | Imax [14] [%] | Emax [15] [%] | pKi [16] | Imax [17] [%] | pKi [18] | further results
1 | CN1CCC[C@H]1c1ccccc1 | 0.3 | 5.68 |  |  |  |  |  |  |  |  |  |  |  |  |  |  | 
2 | Clc1ccc2c(n1)O[C@@]13CC[C@@H]1NC[C@@H]23 [PHANTASMIDINE] |  | 4.25 | 110 | 7.54 | 4.57 | > 10 | 33 | 7.35 | 0.49 | 7.92 | 4.68 | 1.02 | 53 | 6.41 | 0.43 | 6.89 | Activity [4]: Toxic; Activity [7]: Toxic; Activity [19]: Toxic
3 | Clc1ccc2c(n1)OC13CCC1NCC23 (racemic) |  | 6.70 | 42 | 8.96 | 6.12 | 0.27 | 31 | 8.51 | 3.7 | 9.46 | 5.00 | 1.08 | 91 | 7.96 | 0.32 | 8.27 | Activity [20]: inactive; Imax [21]: 0.79%; Imax [22]: 0.25%; Ratio EC50 [23]: 3200; Activity [24]: inactive; Activity [25]: inactive; pEC50 [26]: 4.72; pEC50 [27]: 4.54; Activity [28]: inactive
4 | O=c1cccc2n1C[C@@H]1CNC[C@H]2C1 [CYTISINICLINE] | 1.73 |  |  |  |  |  |  |  |  |  |  |  |  |  |  |  | 
5 | Clc1ccc(C2CC3CCC2N3)cn1 (racemic) [EPIBATIDINE] |  |  | 135 |  |  | 0.0015 |  |  |  |  |  |  | 114 |  |  |  | 
6 | Clc1ccc2c(n1)O[C@]13CC[C@H]1NC[C@H]23 |  | 6.70 | 45 | 9.06 | 6.24 | 0.072 | 34 | 8.82 | 2.9 | 9.57 | 5.40 | 1.1 | 91 | 8.04 | 0.37 | 8.36 | Activity [29]: Non-Toxic; Activity [30]: Toxic; Activity [31]: Toxic; Activity [32]: Toxic; Activity [33]: Non-Toxic; Activity [34]: Toxic; Activity [35]: Toxic; Activity [36]: Toxic; Activity [37]: Toxic
